From ChEMBL document CHEMBL3826885, “Similarities and differences in affinity and binding modes of tricyclic pyrimido- and pyrazinoxanthines at human and rat adenosine receptors” (Bioorg Med Chem, 2016)
≈ marks a conversion by molar mass, not a printed value.

Key:
[1] = target: T1, Adenosine receptor A2b (Homo sapiens) (UniProt P29275); experiment: Displacement of [3H]PSB-603 from recombinant human adenosine receptor A2b expressed in CHO cell membranes at 1 uM
T1 sequence (whole entry): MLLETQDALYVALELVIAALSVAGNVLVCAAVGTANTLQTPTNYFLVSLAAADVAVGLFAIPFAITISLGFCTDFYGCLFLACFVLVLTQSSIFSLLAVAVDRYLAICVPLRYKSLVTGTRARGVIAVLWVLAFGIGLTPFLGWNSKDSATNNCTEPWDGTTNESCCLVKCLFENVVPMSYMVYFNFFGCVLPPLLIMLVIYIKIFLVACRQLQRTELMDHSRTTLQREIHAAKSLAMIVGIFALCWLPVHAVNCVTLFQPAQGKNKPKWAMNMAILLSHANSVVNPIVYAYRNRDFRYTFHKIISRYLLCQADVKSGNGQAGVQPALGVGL
In short: (§1)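 Membranes came from CHO cells expressing recombinant receptors (human A1, A2A, A2B, A3; rat A2B, A3). Radioligands were [3H]CCPA for A1 and [3H]PSB-11 or [3H]NECA for A3. A single high concentration was screened first, in three experiments for A1/A2A and two for A2B/A3. Full inhibition curves spanning at least 3 log units were run for potent compounds.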

Adenosine receptor A1 [2] = target: T2, Adenosine receptor A1 (Rattus norvegicus, UniProt P25099); experiment: Displacement of [3H]CCPA from adenosine receptor A1 in rat brain cortical membranes; assay type: cell membranes
T2 sequence (P25099 whole entry): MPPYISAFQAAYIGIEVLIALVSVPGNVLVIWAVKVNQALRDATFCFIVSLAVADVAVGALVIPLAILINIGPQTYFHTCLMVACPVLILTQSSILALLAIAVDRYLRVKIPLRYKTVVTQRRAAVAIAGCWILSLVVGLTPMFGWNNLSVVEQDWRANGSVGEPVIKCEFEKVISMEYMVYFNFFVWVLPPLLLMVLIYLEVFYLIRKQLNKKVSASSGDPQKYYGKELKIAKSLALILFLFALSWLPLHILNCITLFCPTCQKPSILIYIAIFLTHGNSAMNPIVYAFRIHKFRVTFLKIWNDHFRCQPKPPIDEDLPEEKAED
In short: (§2)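 Native rat receptors: A1 in brain cortical membranes with [3H]CCPA, A2A in brain striatal membranes, from frozen unstripped rat brains. Compounds were first screened at a single high concentration in three independent experiments.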

Adenosine receptor A3 [3] = target: T3, Adenosine receptor A3 (Homo sapiens, UniProt P0DMS8); experiment: Displacement of [3H]PSB-11 from recombinant human adenosine receptor A3 expressed in CHO cell membranes
T3 sequence (P0DMS8 whole entry): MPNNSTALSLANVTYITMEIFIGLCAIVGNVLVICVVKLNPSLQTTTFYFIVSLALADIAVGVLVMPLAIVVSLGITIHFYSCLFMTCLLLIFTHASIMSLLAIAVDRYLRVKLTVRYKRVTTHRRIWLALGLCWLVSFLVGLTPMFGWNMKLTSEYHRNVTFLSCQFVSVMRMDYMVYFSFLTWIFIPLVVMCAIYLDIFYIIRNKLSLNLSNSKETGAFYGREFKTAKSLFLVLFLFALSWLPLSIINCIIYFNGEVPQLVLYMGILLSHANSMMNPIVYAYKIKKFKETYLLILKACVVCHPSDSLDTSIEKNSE

Adenosine receptor A2a [4] = target: Adenosine receptor A2a (Rattus norvegicus, UniProt P30543); experiment: Displacement of [3H]MSX2 from adenosine receptor A2a in rat brain striatal membranes; assay type: cell membranes, Membrane
Sequence of Adenosine receptor A2a (Rattus norvegicus, UniProt P30543) (P30543 whole entry): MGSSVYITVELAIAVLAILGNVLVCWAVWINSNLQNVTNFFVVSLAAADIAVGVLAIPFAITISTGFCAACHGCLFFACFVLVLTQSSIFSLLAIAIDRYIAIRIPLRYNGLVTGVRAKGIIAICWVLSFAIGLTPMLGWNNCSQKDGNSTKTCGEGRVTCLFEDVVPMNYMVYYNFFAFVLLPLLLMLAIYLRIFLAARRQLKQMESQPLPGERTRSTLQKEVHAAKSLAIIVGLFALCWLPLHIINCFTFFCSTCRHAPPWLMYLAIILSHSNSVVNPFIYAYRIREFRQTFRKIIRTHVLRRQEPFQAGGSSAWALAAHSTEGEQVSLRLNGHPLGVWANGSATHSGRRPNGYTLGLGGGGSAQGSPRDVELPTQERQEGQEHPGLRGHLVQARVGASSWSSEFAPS
In short: as §2, with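 “experiments. Active compounds then had full inhibition curves over at least 3 orders of magnitude of concentration.” for “experiments.”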

Adenosine receptor A2b [5] = target: T4, Adenosine receptor A2b (Homo sapiens, UniProt P29275); experiment: Displacement of [3H]PSB-603 from recombinant human adenosine receptor A2b expressed in CHO cell membranes
T4 sequence (P29275 whole entry): T1 sequence (whole entry)
In short: (§3)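 Membranes came from CHO cells expressing recombinant receptors (human A1, A2A, A2B, A3; rat A2B, A3). Radioligands were [3H]CCPA for A1 and [3H]PSB-11 or [3H]NECA for A3. A single high concentration was screened first, in three experiments for A1/A2A and two for A2B/A3.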

[6] = target: T5, Adenosine receptor A3 (Homo sapiens) (UniProt P0DMS8); experiment: Displacement of [3H]PSB11 from recombinant human adenosine receptor A3 expressed in CHO cell membranes at 1 uM; in short: as §1
T5 sequence (whole entry): T3 sequence (P0DMS8 whole entry)

[7] = target: T6, Adenosine receptor A1 (Rattus norvegicus) (UniProt P25099); experiment: Displacement of [3H]CCPA from adenosine receptor A1 in rat brain cortical membranes at 10 uM; assay type: cell membranes; settings: 10 uM
T6 sequence (whole entry): T2 sequence (P25099 whole entry)
In short: as §2, with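 “experiments. Active compounds then had full inhibition curves over at least 3 orders of magnitude of concentration.” for “experiments.”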

[8] = target: T7, Adenosine receptor A1 (Homo sapiens) (UniProt P30542); experiment: Displacement of [3H]CCPA from recombinant human adenosine receptor A1 expressed in CHO cell membranes at 1 uM; in short: as §1
T7 sequence (whole entry): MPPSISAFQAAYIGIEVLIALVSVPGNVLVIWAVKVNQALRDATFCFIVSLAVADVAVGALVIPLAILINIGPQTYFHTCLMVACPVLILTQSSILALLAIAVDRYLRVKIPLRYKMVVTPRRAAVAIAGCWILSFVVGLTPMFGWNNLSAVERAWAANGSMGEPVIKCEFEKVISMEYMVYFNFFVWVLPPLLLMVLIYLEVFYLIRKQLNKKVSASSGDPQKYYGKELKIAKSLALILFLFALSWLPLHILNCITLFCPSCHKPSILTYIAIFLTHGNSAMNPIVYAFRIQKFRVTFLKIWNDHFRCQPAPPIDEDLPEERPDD

Adenosine receptor A2a [9] = target: T8, Adenosine receptor A2a (Homo sapiens, UniProt P29274); experiment: Displacement of [3H]MSX2 from recombinant human adenosine receptor A2a expressed in CHO cell membranes at 1 uM; in short: as §1
T8 sequence (P29274 whole entry): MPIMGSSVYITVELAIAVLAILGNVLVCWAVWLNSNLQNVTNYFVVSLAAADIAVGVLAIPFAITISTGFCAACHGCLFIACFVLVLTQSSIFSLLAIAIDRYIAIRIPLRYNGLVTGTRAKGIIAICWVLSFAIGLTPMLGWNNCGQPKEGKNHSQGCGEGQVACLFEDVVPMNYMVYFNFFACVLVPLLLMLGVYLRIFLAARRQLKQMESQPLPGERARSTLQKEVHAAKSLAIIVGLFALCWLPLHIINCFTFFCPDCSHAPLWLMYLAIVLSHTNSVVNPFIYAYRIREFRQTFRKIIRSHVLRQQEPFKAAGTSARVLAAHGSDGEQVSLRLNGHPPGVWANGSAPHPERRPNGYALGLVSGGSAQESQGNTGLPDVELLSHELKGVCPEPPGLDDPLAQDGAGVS

Adenosine receptor A3 [10] = target: T9, Adenosine receptor A3 (Rattus norvegicus, UniProt P28647); experiment: Displacement of [3H]NECA from recombinant rat adenosine receptor A3 expressed in CHO cell membranes; in short: as §3
T9 sequence (P28647 whole entry): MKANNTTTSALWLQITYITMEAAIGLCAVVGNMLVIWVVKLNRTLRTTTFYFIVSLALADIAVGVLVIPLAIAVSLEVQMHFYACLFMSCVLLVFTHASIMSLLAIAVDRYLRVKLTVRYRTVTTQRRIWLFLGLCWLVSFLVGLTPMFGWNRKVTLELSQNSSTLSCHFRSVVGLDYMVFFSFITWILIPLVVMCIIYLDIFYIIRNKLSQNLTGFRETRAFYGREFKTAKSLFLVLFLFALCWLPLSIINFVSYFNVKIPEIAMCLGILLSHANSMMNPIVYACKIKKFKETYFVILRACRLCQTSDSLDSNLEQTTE

Adenosine receptor A2b [11] = target: T10, Adenosine receptor A2b (Rattus norvegicus, UniProt P29276); experiment: Displacement of [3H]PSB-603 from recombinant rat adenosine receptor A2b expressed in CHO cell membranes; in short: as §3
T10 sequence (P29276 whole entry): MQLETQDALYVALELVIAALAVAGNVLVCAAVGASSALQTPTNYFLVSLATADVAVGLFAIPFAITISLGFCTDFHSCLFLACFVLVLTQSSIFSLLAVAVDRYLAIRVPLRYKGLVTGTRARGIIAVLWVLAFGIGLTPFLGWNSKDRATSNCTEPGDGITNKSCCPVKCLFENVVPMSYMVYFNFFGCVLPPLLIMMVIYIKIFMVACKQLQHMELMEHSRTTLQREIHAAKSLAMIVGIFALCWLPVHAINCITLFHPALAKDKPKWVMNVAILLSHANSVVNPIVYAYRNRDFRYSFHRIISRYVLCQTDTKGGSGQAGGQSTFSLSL

[12] = target: T11, Adenosine receptor A3 (Rattus norvegicus) (UniProt P28647); experiment: Displacement of [3H]NECA from recombinant rat adenosine receptor A3 expressed in CHO cell membranes at 1 uM; in short: as §1
T11 sequence (whole entry): T9 sequence (P28647 whole entry)

[13] = target: T12, Adenosine receptor A2b (Rattus norvegicus) (UniProt P29276); experiment: Displacement of [3H]PSB-603 from recombinant rat adenosine receptor A2b expressed in CHO cell membranes at 1 uM; in short: as §1
T12 sequence (whole entry): T10 sequence (P29276 whole entry)

Adenosine receptor A2a [14] = target: T8, Adenosine receptor A2a; experiment: Displacement of [3H]MSX2 from recombinant human adenosine receptor A2a expressed in CHO cell membranes; in short: as §1
[15] = target: Adenosine receptor A2a (Rattus norvegicus) (UniProt P30543); experiment: Displacement of [3H]MSX2 from Adenosine receptor A2a in rat brain striatal membranes at 1 uM; assay type: cell membranes; settings: Membrane
Sequence of Adenosine receptor A2a (Rattus norvegicus) (P30543 whole entry): as the sequence (P30543 whole entry) above
In short: as §2, with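 “experiments. Active compounds then had full inhibition curves over at least 3 orders of magnitude of concentration.” for “experiments.”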

Adenosine receptor A1 [16] = target: T13, Adenosine receptor A1 (Homo sapiens, UniProt P30542); experiment: Displacement of [3H]CCPA from recombinant human adenosine receptor A1 expressed in CHO cell membranes; in short: as §1
T13 sequence (P30542 whole entry): T7 sequence (whole entry)

[17] = target: T6, Adenosine receptor A1 (Rattus norvegicus); experiment: Displacement of [3H]CCPA from adenosine receptor A1 in rat brain cortical membranes at 1 uM; assay type: cell membranes
In short: as §2, with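 “experiments. Active compounds then had full inhibition curves over at least 3 orders of magnitude of concentration.” for “experiments.”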

Adenosine receptor A2a [18] = target: T8, Adenosine receptor A2a; experiment: Antagonist activity at human adenosine receptor A2a expressed in CHO cell membranes assessed as inhibition of NECA-induced cAMP accumulation incubated for 15 mins in presence of [3H]cAMP by liquid scintillation counting; assay type: functional
In short: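 Stably transfected CHO cells (human A2A or A2B) grown in DMEM-F12 with 10% FCS at 37 °C, 5% CO2. The cells were seeded at 200,000/well, washed after 24 h and held 2 h in HBSS (pH 7.3) with 1 U/ml adenosine deaminase. Ro20-1724 was added to 40 µM final for 15 min, then NECA dilutions ± one fixed test concentration in 2.5% DMSO, in duplicate.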

[19] = Solubility of compound in water at 20 degC by UV-spectroscopic analysis; assay type: physicochemical
In short: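 Suspensions were boiled 5 min, left overnight at 20 °C, and filtered. Filtrates were diluted 10-80-fold in MeOH and read by UV in MeOH/H2O (90% v/v). Concentration came from standard curves of seven concentrations from 10^-3 to 10^-1 mg/mL, using linear regression of two neighbouring points and multiplying by the dilution.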

inhibition [1] | Ki (Adenosine receptor A1 [2]) | Ki (Adenosine receptor A3 [3]) | Ki (Adenosine receptor A2a [4]) | Ki (Adenosine receptor A2b [5]) | inhibition [6] | inhibition [7] | inhibition [8] | inhibition (Adenosine receptor A2a [9]) | Ki (Adenosine receptor A3 [10]) | Ki (Adenosine receptor A2b [11]) | inhibition [12] | inhibition [13] | Ki (Adenosine receptor A2a [14]) | inhibition [15] | Ki (Adenosine receptor A1 [16]) | inhibition [17] | Kb (Adenosine receptor A2a [18]) | solubility [19] | Structure (SMILES)
19% | > 10000 nM | > 1000 nM | 7850 nM | > 1000 nM | 0% | 42% |  |  |  |  |  |  |  |  |  |  |  |  | CCN(CC)CCOc1ccc(CCN2CCn3c(nc4c3c(=O)n(C)c(=O)n4C)C2)cc1
6% | 137 nM | > 1000 nM | 1460 nM | > 1000 nM | 44% |  | 30% | 54% | > 1000 nM | > 1000 nM | 16% | 6% | 1010 nM | 49% | 1190 nM | 55% |  |  | CCCCn1c(=O)c2c(nc3n2CCCN3c2ccc(OCCN(CC)CC)cc2)n(CCCC)c1=O
41% | 127 nM |  | 1480 nM | > 1000 nM | 48% |  | 42% | 53% | > 1000 nM | > 1000 nM | 20% | 9% | 921 nM | 49% | 713 nM | 65% |  |  | CCCCn1c(=O)c2c(nc3n2CCCN3c2ccc(OCCN3CCCCC3)cc2)n(CCCC)c1=O
34% | 72 nM |  | 989 nM | > 1000 nM | 48% |  | 41% | 68% | > 1000 nM | > 1000 nM | 20% | 15% | 666 nM | 49% | 658 nM | 69% |  |  | CCCCn1c(=O)c2c(nc3n2CCCN3c2ccc(OCCN3CCCC3)cc2)n(CCCC)c1=O
 |  |  |  |  |  |  |  |  |  |  |  |  |  |  |  |  | 2220 nM |  | Cn1c(=O)c2c(nc3n2CCCN3CCc2ccc(O)cc2)n(C)c1=O
 |  |  |  |  |  |  |  |  |  |  |  |  |  |  |  |  |  | 63 µg/mL (≈ 171 µM) | COc1ccc(CCN2CCCn3c2nc2c3c(=O)n(C)c(=O)n2C)cc1
